In ChEMBL document CHEMBL3351692, “Discovery and optimization of 1,3,5-trisubstituted pyrazolines as potent and highly selective allosteric inhibitors of protein kinase C-ζ” (J Med Chem, 2014):
Activity calls are given as the source filed them. The rule behind the calls is not given here.

Experiments:
RAW264.7 = experiment: Cytotoxicity against mouse RAW264.7 cells assessed as living cells at 7.5 uM by MTT assay; assay type: cell-based; conditions: raw264.7, 7.5 µM
Outline: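 RAW 264.7 macrophages: MTT viability assay run in parallel with each nitrite (Griess) experiment, same cell line and same compound treatment conditions.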

[1] = target: Inhibitor of nuclear factor kappa-B kinase subunit beta (Homo sapiens) (UniProt O14920); experiment: Inhibition of human IKKbeta at 10 uM relative to control
Chain of Inhibitor of nuclear factor kappa-B kinase subunit beta (Homo sapiens) (O14920 whole entry): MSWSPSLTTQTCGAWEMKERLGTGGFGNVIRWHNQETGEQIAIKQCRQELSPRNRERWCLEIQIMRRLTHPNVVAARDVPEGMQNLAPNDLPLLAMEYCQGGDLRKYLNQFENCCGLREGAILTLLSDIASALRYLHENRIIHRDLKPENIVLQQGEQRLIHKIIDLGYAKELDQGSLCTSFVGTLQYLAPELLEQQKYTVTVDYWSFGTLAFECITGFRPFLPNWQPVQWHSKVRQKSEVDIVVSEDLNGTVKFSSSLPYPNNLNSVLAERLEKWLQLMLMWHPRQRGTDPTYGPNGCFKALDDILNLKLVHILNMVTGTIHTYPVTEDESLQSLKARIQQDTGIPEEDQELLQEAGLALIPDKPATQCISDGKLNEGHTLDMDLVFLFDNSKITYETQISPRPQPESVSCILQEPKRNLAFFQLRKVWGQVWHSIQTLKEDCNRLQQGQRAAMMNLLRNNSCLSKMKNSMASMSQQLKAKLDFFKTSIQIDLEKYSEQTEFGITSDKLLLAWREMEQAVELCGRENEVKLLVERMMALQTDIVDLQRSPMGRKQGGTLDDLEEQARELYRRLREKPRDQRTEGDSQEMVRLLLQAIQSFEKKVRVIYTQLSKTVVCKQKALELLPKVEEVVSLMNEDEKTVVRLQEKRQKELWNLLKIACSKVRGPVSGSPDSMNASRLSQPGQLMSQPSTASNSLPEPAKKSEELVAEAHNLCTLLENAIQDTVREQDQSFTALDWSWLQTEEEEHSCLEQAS

[2] = target: Receptor-interacting serine/threonine-protein kinase 2 (Homo sapiens) (UniProt O43353); experiment: Inhibition of human RIPK2 at 10 uM relative to control
[3] = target: Mitogen-activated protein kinase 14 (Homo sapiens) (UniProt Q16539); experiment: Inhibition of human p38alpha MAPK at 10 uM relative to control
[4] = target: Mitogen-activated protein kinase kinase kinase 7 (Homo sapiens) (UniProt O43318); experiment: Inhibition of human TAK1 at 10 uM relative to control
Chain of Mitogen-activated protein kinase kinase kinase 7 (Homo sapiens) (O43318 whole entry): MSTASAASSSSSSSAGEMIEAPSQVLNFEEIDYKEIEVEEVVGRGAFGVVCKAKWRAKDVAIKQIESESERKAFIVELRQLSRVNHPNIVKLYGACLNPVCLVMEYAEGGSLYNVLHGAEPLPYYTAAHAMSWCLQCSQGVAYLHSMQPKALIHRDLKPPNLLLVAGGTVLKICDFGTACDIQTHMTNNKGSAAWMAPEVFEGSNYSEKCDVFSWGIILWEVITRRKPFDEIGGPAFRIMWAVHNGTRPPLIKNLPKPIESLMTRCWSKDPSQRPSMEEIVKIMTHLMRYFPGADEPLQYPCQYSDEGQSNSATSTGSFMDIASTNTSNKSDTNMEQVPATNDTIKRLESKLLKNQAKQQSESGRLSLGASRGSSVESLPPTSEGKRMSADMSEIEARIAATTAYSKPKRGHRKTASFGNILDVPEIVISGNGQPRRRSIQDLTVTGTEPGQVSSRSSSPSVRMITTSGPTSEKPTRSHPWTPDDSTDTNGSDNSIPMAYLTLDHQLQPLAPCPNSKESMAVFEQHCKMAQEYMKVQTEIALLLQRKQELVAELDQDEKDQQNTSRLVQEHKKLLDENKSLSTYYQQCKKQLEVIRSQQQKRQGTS

[5] = target: Serine/threonine-protein kinase TBK1 (Homo sapiens) (UniProt Q9UHD2); experiment: Inhibition of human TBK1 at 10 uM relative to control
[6] = target: Protein kinase C beta type (Homo sapiens) (UniProt P05771); experiment: Inhibition of human PKCbeta2 at 10 uM relative to control
Chain of Protein kinase C beta type (Homo sapiens) (P05771 2-671 limits assumed): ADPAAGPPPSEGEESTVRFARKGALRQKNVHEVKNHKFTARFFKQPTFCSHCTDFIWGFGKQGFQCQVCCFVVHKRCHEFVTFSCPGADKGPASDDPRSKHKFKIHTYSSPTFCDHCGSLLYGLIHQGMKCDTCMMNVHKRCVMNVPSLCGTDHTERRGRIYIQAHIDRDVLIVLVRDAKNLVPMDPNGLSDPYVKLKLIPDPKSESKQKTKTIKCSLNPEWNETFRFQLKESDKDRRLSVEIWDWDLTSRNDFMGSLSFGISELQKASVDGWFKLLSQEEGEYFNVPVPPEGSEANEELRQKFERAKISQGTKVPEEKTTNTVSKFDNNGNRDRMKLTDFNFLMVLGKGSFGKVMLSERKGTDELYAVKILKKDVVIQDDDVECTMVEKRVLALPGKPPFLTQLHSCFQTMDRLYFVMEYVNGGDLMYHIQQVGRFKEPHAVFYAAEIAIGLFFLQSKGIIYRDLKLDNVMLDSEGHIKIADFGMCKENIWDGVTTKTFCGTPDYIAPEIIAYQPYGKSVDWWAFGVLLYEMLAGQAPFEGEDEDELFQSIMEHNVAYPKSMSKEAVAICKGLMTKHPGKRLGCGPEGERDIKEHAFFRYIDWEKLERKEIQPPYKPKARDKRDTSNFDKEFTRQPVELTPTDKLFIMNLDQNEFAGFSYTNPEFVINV

[7] = target: T1, Nitric oxide synthase, inducible (Mus musculus) (UniProt P29477); experiment: Inhibition of iNOS induction in mouse RAW264.7 cells assessed as NO production at 7.5 uM; assay type: cell-based
T1 sequence (whole entry): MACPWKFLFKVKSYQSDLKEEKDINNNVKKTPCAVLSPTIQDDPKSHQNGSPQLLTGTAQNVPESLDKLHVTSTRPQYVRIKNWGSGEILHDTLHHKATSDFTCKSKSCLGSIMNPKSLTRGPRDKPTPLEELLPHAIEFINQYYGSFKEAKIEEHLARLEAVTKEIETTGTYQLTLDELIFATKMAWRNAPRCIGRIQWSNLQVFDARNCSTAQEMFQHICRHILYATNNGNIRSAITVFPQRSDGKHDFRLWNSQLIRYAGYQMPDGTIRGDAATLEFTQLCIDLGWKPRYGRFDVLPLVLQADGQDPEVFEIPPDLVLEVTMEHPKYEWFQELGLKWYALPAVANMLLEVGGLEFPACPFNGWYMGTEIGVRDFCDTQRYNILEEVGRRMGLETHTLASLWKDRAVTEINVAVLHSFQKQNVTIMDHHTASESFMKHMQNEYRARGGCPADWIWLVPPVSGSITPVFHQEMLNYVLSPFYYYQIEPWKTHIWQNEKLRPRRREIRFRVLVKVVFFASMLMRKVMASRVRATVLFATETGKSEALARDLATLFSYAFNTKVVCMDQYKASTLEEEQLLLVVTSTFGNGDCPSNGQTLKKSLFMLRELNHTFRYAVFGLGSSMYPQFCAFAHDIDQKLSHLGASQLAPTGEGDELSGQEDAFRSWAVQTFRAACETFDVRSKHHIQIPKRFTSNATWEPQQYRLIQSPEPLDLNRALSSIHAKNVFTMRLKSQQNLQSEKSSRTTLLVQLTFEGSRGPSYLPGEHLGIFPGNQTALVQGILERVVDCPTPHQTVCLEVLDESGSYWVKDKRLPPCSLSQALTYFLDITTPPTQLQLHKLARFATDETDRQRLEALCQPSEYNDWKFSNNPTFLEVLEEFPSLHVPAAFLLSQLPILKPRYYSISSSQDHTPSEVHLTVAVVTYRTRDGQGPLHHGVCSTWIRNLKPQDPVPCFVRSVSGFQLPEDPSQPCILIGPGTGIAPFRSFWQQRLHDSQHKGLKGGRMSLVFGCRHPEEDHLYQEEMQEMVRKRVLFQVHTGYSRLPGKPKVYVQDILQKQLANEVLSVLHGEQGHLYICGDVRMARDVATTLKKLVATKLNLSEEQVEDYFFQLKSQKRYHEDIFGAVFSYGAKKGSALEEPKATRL
Outline: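 RAW 264.7 cells seeded at 8 × 10⁴ per well in DMEM/10% FBS and grown 2 days. Then exposed to LPS with compound or DMSO for 20 h. Supernatant nitrite measured by Griess reaction (sulfanilamide/NED) at 550 nm minus 620 nm background, quantified against a sodium nitrite standard curve. At least four experiments in triplicate.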

[8] = target: T2, Protein kinase C zeta type (Homo sapiens, UniProt Q05513); experiment: Inhibition of human PKCzeta assessed as phosphorylation reaction after 4 mins incubation by cell-free assay
T2 sequence (Q05513 whole entry): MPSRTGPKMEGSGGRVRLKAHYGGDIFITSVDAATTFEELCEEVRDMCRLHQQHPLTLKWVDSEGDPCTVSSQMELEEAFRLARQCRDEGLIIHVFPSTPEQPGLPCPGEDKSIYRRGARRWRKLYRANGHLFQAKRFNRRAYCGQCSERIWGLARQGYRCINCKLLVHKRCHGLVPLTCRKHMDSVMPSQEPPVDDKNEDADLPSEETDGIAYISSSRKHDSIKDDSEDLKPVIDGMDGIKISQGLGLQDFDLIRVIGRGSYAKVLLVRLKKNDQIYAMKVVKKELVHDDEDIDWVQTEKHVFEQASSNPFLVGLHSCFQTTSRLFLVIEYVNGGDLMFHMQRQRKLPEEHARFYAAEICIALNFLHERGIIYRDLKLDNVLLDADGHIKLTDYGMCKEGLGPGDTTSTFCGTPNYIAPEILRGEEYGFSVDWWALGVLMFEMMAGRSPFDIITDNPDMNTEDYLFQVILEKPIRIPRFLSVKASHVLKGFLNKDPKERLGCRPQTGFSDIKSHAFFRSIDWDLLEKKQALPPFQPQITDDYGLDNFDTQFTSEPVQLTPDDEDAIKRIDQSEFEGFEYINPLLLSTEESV

[9] = target: T3, Protein kinase C iota type (Homo sapiens) (UniProt P41743); experiment: Inhibition of PKCiota (unknown origin) at 20 uM
T3 sequence (whole entry): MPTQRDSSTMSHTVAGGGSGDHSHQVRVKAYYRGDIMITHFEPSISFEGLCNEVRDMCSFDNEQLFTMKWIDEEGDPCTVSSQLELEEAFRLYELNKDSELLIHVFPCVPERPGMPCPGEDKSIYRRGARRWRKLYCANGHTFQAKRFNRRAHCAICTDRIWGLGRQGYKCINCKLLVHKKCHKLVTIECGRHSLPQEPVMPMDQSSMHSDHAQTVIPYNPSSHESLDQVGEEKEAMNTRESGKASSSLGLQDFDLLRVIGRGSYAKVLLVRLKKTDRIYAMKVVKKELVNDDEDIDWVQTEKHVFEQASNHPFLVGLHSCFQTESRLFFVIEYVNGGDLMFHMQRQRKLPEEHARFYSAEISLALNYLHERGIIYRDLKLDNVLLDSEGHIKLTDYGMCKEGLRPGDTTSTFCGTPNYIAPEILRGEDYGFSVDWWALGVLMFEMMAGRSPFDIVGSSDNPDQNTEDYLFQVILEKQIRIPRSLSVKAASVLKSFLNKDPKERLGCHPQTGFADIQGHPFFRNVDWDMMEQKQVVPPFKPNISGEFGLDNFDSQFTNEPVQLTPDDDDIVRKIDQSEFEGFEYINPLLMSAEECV
Outline: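 Cell-free radiometric kinase assay with purified recombinant PKCι under conditions similar to the PKCζ assay. Reaction mixtures preincubated 4 min at 37 °C, then phosphorylation started with γ32P-ATP/Mg2+. Mean of at least two experiments.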

[10] = target: Protein kinase C zeta type (Homo sapiens, UniProt Q05513, V297L); experiment: Inhibition of PKCzeta val297leu mutant (unknown origin) assessed as phosphorylation reaction after 4 mins incubation by cell-free assay
Chain of Protein kinase C zeta type (Homo sapiens, UniProt Q05513, V297L) (Q05513 whole entry V297L): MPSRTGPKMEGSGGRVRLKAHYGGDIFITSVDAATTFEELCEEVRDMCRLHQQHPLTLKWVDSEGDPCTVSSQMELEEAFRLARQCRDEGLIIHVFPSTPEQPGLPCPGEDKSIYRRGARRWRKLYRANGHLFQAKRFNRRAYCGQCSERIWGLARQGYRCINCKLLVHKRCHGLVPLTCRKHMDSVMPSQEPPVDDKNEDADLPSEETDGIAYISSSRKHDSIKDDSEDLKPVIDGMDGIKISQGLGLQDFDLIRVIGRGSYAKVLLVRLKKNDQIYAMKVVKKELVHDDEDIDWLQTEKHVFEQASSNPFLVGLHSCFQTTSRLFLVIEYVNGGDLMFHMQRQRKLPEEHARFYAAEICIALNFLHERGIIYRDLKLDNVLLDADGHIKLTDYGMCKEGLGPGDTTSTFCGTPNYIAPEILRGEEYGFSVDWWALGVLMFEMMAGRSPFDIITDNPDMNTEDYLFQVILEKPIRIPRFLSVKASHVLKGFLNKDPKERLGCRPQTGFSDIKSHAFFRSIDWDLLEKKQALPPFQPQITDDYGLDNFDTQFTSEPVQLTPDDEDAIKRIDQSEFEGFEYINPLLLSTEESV

Homo sapiens = species: Homo sapiens; experiment: Ratio of IC50 for PKCzeta val297leu mutant (unknown origin) to IC50 for wild type PKCzeta (unknown origin)
Outline: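 Cell-free radiometric assay with purified recombinant full-length PKCζ wild type or PIF-pocket V297L mutant. Enzyme present at 0.2 μM. 4 min preincubation at 37 °C, reaction started with γ32P-ATP/Mg2+. IC50 values are means of at least two experiments.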

[11] = target: T2, Protein kinase C zeta type; experiment: Inhibition of PKCzeta in human U937 cells assessed as inhibition of TNFalpha-induced NF-kappaB activation by reporter gene assay; assay type: cell-based, U-937
[12] = target: T4, Protein kinase C zeta type (Homo sapiens) (UniProt Q05513); experiment: Inhibition of PKCzeta (unknown origin) expressed in HEK293 cells assessed as reduction in specific activity for 6 hrs after 30 mins IGF-I stimulation by in serum free medium; assay type: cell-based
T4 sequence (whole entry): T2 sequence (Q05513 whole entry)
Outline: (§1)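 HEK293 cells transfected at 80% confluency with GST-PKCζ wild-type or V297L mutant plasmids. Next day switched to DMEM with 0.1% FCS and compound or DMSO for 6 h, then IGF-I 50 ng/mL final for 30 min at 37 °C. Lysed; GST-PKCζ pulled down on glutathione beads and eluted. 50 ng per reaction assayed for kinase activity with myelin basic protein as substrate. Triplicate treatments, two independent experiments.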

[13] = target: T4, Protein kinase C zeta type (Homo sapiens); experiment: Inhibition of PKCzeta in serum-starved human U937 cells assessed as inhibition of TNFalpha-stimulated activation loop phosphorylation at 2.5 to 5 uM by immunoblotting analysis; assay type: cell-based; conditions: U-937
Outline: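 U937 cells in RPMI/10% FBS, serum-starved 24 h, treated with compound or DMSO for 1 h, then TNFα 50 ng/mL for 30 min. Whole-cell lysates separated by SDS–PAGE (10% gel) and immunoblotted for phospho-PKCζ/λ (Thr410/403), with β-actin as loading control. Near-infrared detection. Two separate experiments.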

[14] = target: Protein kinase C alpha type (Homo sapiens) (UniProt P17252); experiment: Inhibition of human PKCalpha at 10 uM relative to control
[15] = target: Protein kinase C beta type (Homo sapiens) (UniProt P05771); experiment: Inhibition of human PKCbeta1 at 10 uM relative to control
[16] = target: Protein kinase C gamma type (Homo sapiens) (UniProt P05129); experiment: Inhibition of human PKCgamma at 10 uM relative to control
[17] = target: Protein kinase C delta type (Homo sapiens) (UniProt Q05655); experiment: Inhibition of human PKCdelta at 10 uM relative to control
[18] = target: Protein kinase C epsilon type (Homo sapiens) (UniProt Q02156); experiment: Inhibition of human PKCepsilon at 10 uM relative to control
[19] = target: Protein kinase C eta type (Homo sapiens) (UniProt P24723); experiment: Inhibition of human PKCeta at 10 uM relative to control
[20] = target: Protein kinase C theta type (Homo sapiens) (UniProt Q04759); experiment: Inhibition of human PKCtheta at 10 uM relative to control
Chain of Protein kinase C theta type (Homo sapiens) (Q04759 whole entry, looked up): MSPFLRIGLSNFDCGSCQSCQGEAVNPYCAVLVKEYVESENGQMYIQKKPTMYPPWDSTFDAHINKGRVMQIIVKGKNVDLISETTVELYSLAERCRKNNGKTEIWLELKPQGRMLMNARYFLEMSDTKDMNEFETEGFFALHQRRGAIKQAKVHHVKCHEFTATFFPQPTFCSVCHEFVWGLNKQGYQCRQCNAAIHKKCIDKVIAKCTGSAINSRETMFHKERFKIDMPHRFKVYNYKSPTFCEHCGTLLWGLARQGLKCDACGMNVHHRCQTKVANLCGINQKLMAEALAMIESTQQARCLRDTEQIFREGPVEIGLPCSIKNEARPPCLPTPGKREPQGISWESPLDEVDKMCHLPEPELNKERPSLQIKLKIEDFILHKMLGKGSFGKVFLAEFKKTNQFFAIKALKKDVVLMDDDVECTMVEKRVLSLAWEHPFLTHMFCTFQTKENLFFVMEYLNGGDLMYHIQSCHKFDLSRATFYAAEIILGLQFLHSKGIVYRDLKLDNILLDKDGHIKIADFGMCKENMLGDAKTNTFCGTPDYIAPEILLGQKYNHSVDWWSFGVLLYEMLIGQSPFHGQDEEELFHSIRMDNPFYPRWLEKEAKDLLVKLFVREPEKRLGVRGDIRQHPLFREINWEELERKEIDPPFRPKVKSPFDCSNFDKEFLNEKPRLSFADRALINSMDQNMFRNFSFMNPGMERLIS

[21] = target: cAMP-dependent protein kinase catalytic subunit alpha (Homo sapiens) (UniProt P17612); experiment: Inhibition of human PKA at 10 uM relative to control
[22] = target: Ribosomal protein S6 kinase alpha-1 (Homo sapiens) (UniProt Q15418); experiment: Inhibition of human RSK1 at 10 uM relative to control
[23] = target: Ribosomal protein S6 kinase alpha-5 (Homo sapiens) (UniProt O75582); experiment: Inhibition of human MSK1 at 10 uM relative to control
[24] = target: Ribosomal protein S6 kinase beta-1 (Homo sapiens) (UniProt P23443); experiment: Inhibition of human p70S6K at 10 uM relative to control
[25] = target: Serine/threonine-protein kinase Sgk1 (Homo sapiens) (UniProt O00141); experiment: Inhibition of human SGK1 at 10 uM relative to control
Chain of Serine/threonine-protein kinase Sgk1 (Homo sapiens) (O00141 whole entry): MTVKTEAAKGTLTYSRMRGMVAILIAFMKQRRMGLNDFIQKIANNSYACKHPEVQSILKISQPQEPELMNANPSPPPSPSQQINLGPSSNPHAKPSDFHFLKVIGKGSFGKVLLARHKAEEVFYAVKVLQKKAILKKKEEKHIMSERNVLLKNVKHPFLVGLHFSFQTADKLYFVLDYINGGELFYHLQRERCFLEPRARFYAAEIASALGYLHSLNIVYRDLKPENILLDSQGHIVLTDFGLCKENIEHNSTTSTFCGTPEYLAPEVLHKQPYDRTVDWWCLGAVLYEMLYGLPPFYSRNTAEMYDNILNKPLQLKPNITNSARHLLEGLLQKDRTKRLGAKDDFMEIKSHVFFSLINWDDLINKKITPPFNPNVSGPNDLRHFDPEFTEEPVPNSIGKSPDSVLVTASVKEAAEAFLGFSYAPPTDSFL

[26] = target: 3-phosphoinositide-dependent protein kinase 1 (Homo sapiens) (UniProt O15530); experiment: Inhibition of human PDK1 at 10 uM relative to control
Chain of 3-phosphoinositide-dependent protein kinase 1 (Homo sapiens) (O15530 whole entry, looked up): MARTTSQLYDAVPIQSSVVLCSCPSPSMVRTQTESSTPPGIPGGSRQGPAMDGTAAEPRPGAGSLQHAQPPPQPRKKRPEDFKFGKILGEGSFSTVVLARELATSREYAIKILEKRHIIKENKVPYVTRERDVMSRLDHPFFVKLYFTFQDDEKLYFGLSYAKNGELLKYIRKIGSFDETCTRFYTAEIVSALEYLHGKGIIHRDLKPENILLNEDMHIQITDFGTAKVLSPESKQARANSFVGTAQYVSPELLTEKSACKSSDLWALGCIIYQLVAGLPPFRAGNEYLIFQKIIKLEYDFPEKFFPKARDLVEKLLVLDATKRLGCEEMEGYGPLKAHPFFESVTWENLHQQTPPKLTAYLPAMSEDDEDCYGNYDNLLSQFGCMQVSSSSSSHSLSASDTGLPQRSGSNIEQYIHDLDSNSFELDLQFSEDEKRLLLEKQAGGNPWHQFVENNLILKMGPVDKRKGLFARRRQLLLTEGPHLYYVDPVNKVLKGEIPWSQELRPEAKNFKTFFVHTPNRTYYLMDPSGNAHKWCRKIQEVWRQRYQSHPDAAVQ

U-937 = experiment: Inhibition of Thr410 phosphorylation in serum-starved human U937 cells at 5 to 10 uM by immunoblotting analysis
[27] = target: T4, Protein kinase C zeta type (Homo sapiens); experiment: Inhibition of PKCzeta (unknown origin) expressed in HEK293 cells assessed as reduction in specific activity at 2 to 5 uM for 6 hrs after 30 mins IGF-I stimulation by in serum free medium; assay type: cell-based; outline: as §1

| Compound | inhibition [6] | inhibition [7] [%] | IC50 [8] [nM] | inhibition [9] [%] | IC50 [10] [nM] | Ratio IC50 (Homo sapiens) | IC50 [11] [nM] | inhibition [13] | Activity (RAW264.7) | further results |
| --- | --- | --- | --- | --- | --- | --- | --- | --- | --- | --- |
| Oc1ccc(C2CC(c3cccs3)=NN2c2ccc(Br)cc2)cc1 (stereo not drawn) | – | 65 | 500 | 21.4 | 1000 | 2 | – | – | Non-toxic | – |
| CC(C)(C)C1=NN(c2ccc(Cl)cc2)C(c2ccc(O)c(Cl)c2)C1 (stereo not drawn) | – | – | 700 | 0 | 14800 | 20.8 | 2900 | – | Non-toxic | – |
| Oc1ccc(C2CC(c3ccccc3O)=NN2c2ccc(Cl)cc2)cc1 (stereo not drawn) | – | – | 1500 | 13.4 | 3100 | 2.1 | – | – | Non-toxic | – |

The next lines start with results.

| inhibition [6] | inhibition [7] [%] | IC50 [8] [nM] | inhibition [9] [%] | IC50 [10] [nM] | Ratio IC50 (Homo sapiens) | IC50 [11] [nM] | inhibition [13] | Compound | Activity (RAW264.7) | further results |
| --- | --- | --- | --- | --- | --- | --- | --- | --- | --- | --- |
| inactive | 50 | – | – | – | – | – | – | CC(C)(C)C1=NN(c2ccc(Cl)cc2)C(c2ccc(O)cc2)C1 (stereo not drawn) | Non-toxic | inhibition [1]: inactive; inhibition [2]: inactive; inhibition [3]: 10%; inhibition [4]: inactive; inhibition [5]: inactive |
| – | 74 | 300 | – | – | – | 2500 | Active | CC(C)(C)C1=NN(c2cccc(Cl)c2)C(c2ccc(F)c(O)c2)C1 (stereo not drawn) | Non-toxic | inhibition [12]: Dose-dependent effect; inhibition [14]: 4%; inhibition [15]: inactive; inhibition [16]: 6%; inhibition [17]: inactive; inhibition [18]: inactive; inhibition [19]: inactive; inhibition [20]: inactive; inhibition [21]: inactive; inhibition [22]: 3%; inhibition [23]: inactive; inhibition [24]: inactive; inhibition [25]: 18%; inhibition [26]: 8%; inhibition (U-937): Active |
| Active | – | – | – | – | – | – | inactive | Cn1cc(C2=C(c3cn(CCCSC(=N)N)c4ccccc34)C(=O)NC2=O)c2ccccc21 | – | inhibition [27]: inactive |
